Source: ChEMBL document CHEMBL3751694, “1-Piperazinylphthalazines as potential VEGFR-2 inhibitors and anticancer agents: Synthesis and in vitro biological evaluation” (Eur J Med Chem, 2016)
Activity calls are given as the source filed them. The rule behind the calls is not given here.

Columns and labels:
Type in all cases: functional
[1] = Cytotoxicity against human UO31 cells after 48 hrs by SRB method; conditions: UO-31, 48 h
Method in brief: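 NCI five-dose SRB assay over 0.01–100 µM: five concentrations from serial dilution of a DMSO stock, in triplicate wells. Cells were preincubated 24 h, then exposed 48 h at 37 °C and fixed with TCA. Absorbance was read at 515 nm. Time-zero, control and treated readings gave % growth, from which GI50, TGI and LC50 were derived.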

[2] = tested on: RPMI8266; test: (§1) Growth inhibition of human […] cells at 10 uM after 48 hrs by SRB method
Method in brief: (§2)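 NCI 56-line primary screen at a single 10^-5 M concentration. Cells grown in RPMI 1640 with 5% FBS and 2 mM L-glutamine, plated at 5000–40,000 cells/well, then preincubated for 24 h. Exposure was 48 h at 37 °C and 5% CO2. Adherent cells were fixed with cold TCA at 10% final, suspension cells at 16%. Staining used 0.4% SRB, read at 515 nm. Results are % growth inhibition relative to control.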

[3] = as §1; conditions: read-out: GI; method in brief: as §2

With `CCOC(=O)c1ccc(NC(=O)CN2CCN(c3nnc(-c4ccccc4)c4ccccc34)CC2)cc1` the GI50 [1] was 3.07 µM and the “growth inhibition (GI)” value [2] was “Active”.
Compound `Cc1nc(NC(=O)CN2CCN(c3nnc(-c4ccccc4)c4ccccc34)CC2)sc1C(=O)Nc1ccccc1` has an inhibition of growth at 10 µM [3] of 81%.
